Screens deposited in PubChem by Broad Institute.
Ecoli rRNA inh: selective bacterial rRNA inhibition in E. coli; E. coli WT GFP vs humanized-ribosome RFP mutants, fluorescence, 24 h; stronger effect = lower value; DMSO median 0, no signal -100; GFP signal change (wild-type ribosome), % (test concentration not listed); hit rate 1.6% among 350,000;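 active = significant combined selectivity score with lowered wild-type GFP, culture density cut under 30%, mutant RFP and density less affected; inactive = any of these conditions unmet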
PvdQ inh: blocks Pseudomonas aeruginosa PvdQ acylase activity; purified PvdQ acylase, fluorescence plate reader; inhibition, % at 10 µM; hit rate 0.063% among 340,000; in the data active = inhibition above about 30%, passing the limit was not always enough; inconclusive = no clear call, values can overlap the other calls
HIV Env fusion: HIV envelope-mediated fusion inhibition. hit rate 1.1% among 360,000. inhibition, % at 12.3 µM. HeLa-JRFL Env/CEM21 cell fusion, luciferase. AID 651610;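 active = mean replicate inhibition score of at least 50 and every replicate individually at or above 50; inconclusive = only one of the two criteria met; inactive = mean below 50 and not all replicates reaching 50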
FN deposit inh: fibronectin deposition inhibition; AH1F fibroblasts, Alexa488-fibronectin deposition fluorescence, overnight; inhibition, % at 12.6 µM; hit rate 0.086% among 350,000; AID 743247;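 active = mean inhibition across replicates of 30% or more, regardless of how many single replicates reach that level; inconclusive = mean under 30% yet at least half of replicates reach 30%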
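Schedule: 1 h cell adhesion before compound, then overnight fibronectin incubation; test system: AH1F fibroblast monolayer depositing Alexa488-labelled fibronectin into matrix; quantity: 10000 AH1F cells per well; probe or stimulus: fluorescent fibronectin at 24 nM final; signal: fluorescence, ex 485 nm, em 525 nm; evaluation: percent inhibition as loss of matrix-bound fibronectin fluorescence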
PDI inh: PDI (human) enzyme inhibition. hit rate 0.052% among 350,000. inhibition, % at 10 µM. P07237. PDI insulin aggregation turbidity, A650, 90 min;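 active = mean inhibition across replicates of 30% or more, whatever share of single replicates reach that level; inconclusive = mean inhibition below 30% while every single replicate reaches 30%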
ERp5 inh: inhibitors of human ERp5; Q15084; ERp5 insulin aggregation, absorbance 650 nm, 90 min; inhibition, % at 9.99 µM; hit rate 0.05% among 350,000; AID 651711;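 active = mean replicate inhibition above about 25%, with every replicate also reaching it, limit read from the data, passing the limit was not always enough; inconclusive = only one of those two criteria met; inactive = neither criterion met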
Target sequence (Q15084 whole entry, looked up): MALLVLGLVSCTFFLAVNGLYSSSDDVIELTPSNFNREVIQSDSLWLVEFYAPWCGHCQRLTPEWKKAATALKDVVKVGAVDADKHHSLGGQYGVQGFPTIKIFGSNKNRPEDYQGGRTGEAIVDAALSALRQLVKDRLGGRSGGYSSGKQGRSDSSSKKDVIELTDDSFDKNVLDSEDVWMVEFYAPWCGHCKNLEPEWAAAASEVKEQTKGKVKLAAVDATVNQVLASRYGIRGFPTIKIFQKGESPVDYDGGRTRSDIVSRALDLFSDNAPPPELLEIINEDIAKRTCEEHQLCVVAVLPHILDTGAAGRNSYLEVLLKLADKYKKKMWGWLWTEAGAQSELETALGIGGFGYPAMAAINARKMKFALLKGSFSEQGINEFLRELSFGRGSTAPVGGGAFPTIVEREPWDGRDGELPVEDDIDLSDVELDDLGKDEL
HepG2 tox: cytotoxic compounds in HepG2 cells; shares compounds with Ecoli rRNA inh; HepG2 viability, ATP luminescence, 72 h; activity change, negative = cytotoxicity, unspecified at 26 µM; 30 tested, under 10 active; AID 743480;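 active = compounds whose fitted half-maximal signal-loss concentration is at most twice their highest valid dose; inconclusive = flat curve with 30 to 70% signal loss, or poor fit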
AID977621: wild-type E. coli growth inhibition versus H69 humanized strain – H69 mutant RFP, wild-type GFP, cherry-pick, dose response. shares compounds with Ecoli rRNA inh. fluorescence, 24 h. activity change, negative = inhibition at 50 µM. 1,900 tested, under 10 active. AID 977621;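 active = Wild-type ribosome reporter drop at least double the humanized mutant ribosome reporter drop, growth loss under a set limit; inconclusive = no clear call, values can overlap the other calls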;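 also: wild-type GFP and H69 mutant RFP strains grown together 50/50 in each well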
AID977628: growth of wild-type and h24-humanized E. coli strains – h24 mutant RFP vs wild-type GFP, cherry-pick, dose response; E. coli WT GFP strain growth, fluorescence, 24 h; 1,900 tested, under 10 active; shares compounds with Ecoli rRNA inh; activity change, negative = inhibition at 50 µM;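 active = compound lowering the normal-ribosome reporter at least twice as much as the humanized-ribosome reporter, growth loss under a set limit; inconclusive = no clear call, values can overlap the other calls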;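 also: wild-type GFP and h24 humanized RFP strains co-cultured 1 to 1 per well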
Numbers stand for hits; 0 = inactive; ? = inconclusive; - = no result shown; ! = not confirmed by another sample. This is a sample that favours compounds with a hit; in the whole collection about 2.2% have one here.

SMILES	Ecoli rRNA inh	PvdQ inh	HIV Env fusion	FN deposit inh	PDI inh	ERp5 inh	AID977621	AID977628	others
COc1ccc2c3c(n(C)c2c1)[C@@H](CO)N(C(=O)CN1CCOCC1)CC31CCN(C)CC1	0	-	-	-	-	-	-	-
CCC(=O)N1[C@H](CO)[C@H](c2ccccc2)C12CN(C(=O)NC1CCCC1)C2	0	-	-	-	-	0	-	-
CC(=O)Nc1cccc(OCCCOc2cccc([N+](=O)[O-])c2)c1	-5.5	0	0	0	0	0	0	0
CCc1cc2ccc(OC)cc2nc1SCC(=O)NNC(=O)c1ccco1	0	0	0	0	0	0	-	-
Cc1cc2oc(C(=O)N(Cc3cccs3)C3CCS(=O)(=O)C3)cc(=O)c2cc1Cl (stereo unspecified)	-21.3	0	0	0	0	0	-	-
CC(=O)Oc1ccc(N(C(C)=O)S(=O)(=O)c2ccc(C)cc2)c2ccccc12	-25	0	0	0	0	0	0	-
Cc1noc(C)c1NC(=O)Nc1ccc2c(c1)C(=O)N([C@@H](C)CO)C[C@H](C)[C@@H](CN(C)C(=O)Nc1ccc3c(c1)OCO3)OCCCC[C@H](C)O2	0	-	0	0	-	0	0	0
Cc1ccc2oc(=O)n(CCCOc3ccccc3C)c2c1	-19.0	0	0	0	0	0	0	?
Cc1ccccc1NCc1ccc([N+](=O)[O-])s1	-33.5	0	0	0	0	0	-	0
O=C1C(=O)N(c2nccs2)C(c2ccccc2)/C1=C(\O)c1ccc2c(c1)OCCO2 (stereo unspecified)	-	0	-	-	0	-	-	-
Cc1ccc2oc(=O)n(CC(=O)OCCC(C)C)c2c1	-17.9	0	0	0	0	0	0	0
COc1ccc(-c2cc(C(=O)N3CCc4ccccc4C3)no2)cc1	-26.2	0	0	0	0	0	0	-
O=C(CSc1nc2scc(-c3ccccc3)c2c(=O)[nH]1)NC1CCCCC1	0	-	0	0	-	0	-	-
COc1ccc(CNC(=O)c2nc(S(=O)(=O)Cc3ccccc3)ncc2Cl)cc1	-16	0	0	0	0	0	0	0
COc1ccc(C#Cc2ccc([C@@H]3[C@H](CO)N4CCCCN(C(=O)Nc5cccc(F)c5)C[C@@H]34)cc2)cc1	-49.0	-	-	-	-	0	-	?
CO[C@@H]1CN(C)C(=O)c2ccc(NC(=O)C3CC3)cc2OC[C@@H](C)N(C(C)=O)C[C@H]1C	0	-	-	0	-	0	-	-
Cn1cnc([N+](=O)[O-])c1Oc1ccccc1	-37	0	0	0	0	0	0	0
CC(=O)Oc1ccc(N(C(C)=O)S(=O)(=O)c2ccc(Cl)cc2)c2ccccc12	-23	0	0	0	0	0	0	?
Cc1ccc(-c2ccc3c(c2)O[C@H](CN(C)C)[C@H](C)CN([C@@H](C)CO)S3(=O)=O)cc1	0	-	0	0	-	0	-	-
COc1cccc(S(=O)(=O)N(C)C[C@@H]2Oc3cc(C4=CCCC4)ccc3S(=O)(=O)N([C@H](C)CO)C[C@@H]2C)c1	0	-	-	0	-	0	-	-
COc1cc(OC)c(NS(=O)(=O)c2cccc(C(=O)OCC(=O)NCC3CCCO3)c2)cc1Cl (stereo unspecified)	-22.6	0	0	-	0	0	0	0
COc1ccc(CN(C)C[C@H]2Oc3c(NS(=O)(=O)c4cccs4)cccc3C(=O)N([C@H](C)CO)C[C@H]2C)cc1	0	-	0	0	-	0	-	-
O=C(Nc1ccccc1Cl)N1C[C@H]2[C@@H](c3ccccc31)[C@@H](CO)N2Cc1ccccc1	-38	-	-	-	-	0	-	?
CCOc1ccccc1NC(=O)c1ccc2ccccc2c1	-25	0	0	0	0	0	-	?	HepG2 tox=0
CC(C)CC#Cc1ccc2c(c1)O[C@H](CN(C)C(=O)c1ccncc1)[C@@H](C)CN([C@H](C)CO)S2(=O)=O	0	-	0	0	-	0	-	-
SMILES	Ecoli rRNA inh	PvdQ inh	HIV Env fusion	FN deposit inh	PDI inh	ERp5 inh	AID977621	AID977628	others
O=C(NC(=S)Nc1cccc2[nH]ncc12)c1ccccc1	0	0	0	0	0	0	-	-
O=c1oc(-c2ccccc2NS(=O)(=O)c2ccccc2)nc2ccccc12	-	0	-	-	0	-	-	-
COc1ccc(S(=O)(=O)N[C@@H]2CC[C@H](CCNC(=O)c3ccccc3F)O[C@@H]2CO)cc1	0	-	0	-	-	0	-	-
CC(=O)Nc1cccc(NC(=O)CCN2C(=O)c3ccccc3S2(=O)=O)c1	-14	0	0	-	0	0	?	0
CNC[C@H]1Oc2c(NC(=O)Cc3ccccc3)cccc2C(=O)N([C@H](C)CO)C[C@@H]1C	0	-	-	0	-	-	-	-
C[C@H]1CN([C@@H](C)CO)C(=O)Cc2cc(NC(=O)CCN3CCOCC3)ccc2O[C@H]1CN(C)S(=O)(=O)c1ccc(Cl)cc1	0	-	0	-	-	0	-	-
COc1cccc(S(=O)(=O)N[C@@H]2CC[C@H](CC(=O)NCc3ccccc3)O[C@H]2CO)c1	0	-	0	-	-	0	-	-
COc1ccc(OC)c(Nc2nc(N)c([N+](=O)[O-])c(N3CCOCC3)n2)c1	-31	0	0	0	0	0	?	-
COc1ccc(C#Cc2ccc([C@H]3[C@@H](CO)N4CCCCN(C(=O)Nc5cccc(F)c5)C[C@H]34)cc2)cc1	-48.2	-	-	-	-	-	0	0
Cc1cc(C)cc(NC(=O)c2ccc(CN3CCc4ccccc4C3)cc2)c1	0	0	0	0	0	0	-	-
O=C(C[C@@H]1CC[C@H]2[C@@H](COC[C@@H](O)CN2C(=O)Nc2ccc(Cl)cc2)O1)NCc1ccncn1	0	-	-	0	-	0	-	-
O=C(CCNC(=O)c1ccco1)Nc1cccc(Br)c1	-20	0	0	0	0	0	0	?
O=C(CSc1nnc(COc2cccc3cccnc23)o1)c1ccc(F)cc1	-25	0	-	-	0	0	0	0
CN1C(=O)c2cc(NC(=O)c3cccc(F)c3)ccc2OC[C@H]2O[C@@H](CC(=O)NCC3CCCCC3)CC[C@@H]21	-25!	-	0	0	-	0	0	0
CCC(C)c1ccccc1NC(=O)c1cccc(-n2cnnn2)c1 (stereo unspecified)	-21	0	0	0	0	0	0	0
CCOC(=O)[C@@H]1[C@H]2COc3ccccc3[C@@H]2N2C(=O)N(c3cccc(F)c3)C(=O)[C@]12C	0	0	0	0	0	0	-	-
CC(C)(C)C1CCC(OCC(O)CN2CCN(Cc3ccccc3)CC2)CC1 (stereo unspecified)	0	0	0	0	0	0	-	-
